The values below come from ChEMBL document CHEMBL5696442, “Discovery of type II inhibitors of TGFβ-activated kinase 1 (TAK1) and mitogen-activated protein kinase kinase kinase kinase 2 (MAP4K2)” (J Med Chem, 2015).

Assay [1] deals with Serine/threonine-protein kinase 16 (Homo sapiens) (UniProt O75716). The experiment in a line: Inhibition of MPSK1 Lys2 labeling site in human A-375 cells at 5 uM by KiNativ Profiling analysis relative to control. The assay is classed as cell-based.
Assay [2] addresses Serine/threonine-protein kinase Nek4 (Homo sapiens) (UniProt P51957). As to the kind of experiment: Inhibition of NEK4 Lys2 labeling site in human A-375 cells at 5 uM by KiNativ Profiling analysis relative to control. In kind it is cell-based.
Assay [3] concerns the target Ribosomal protein S6 kinase alpha-3 (Homo sapiens) (UniProt P51812). The experiment in a line: Inhibition of RSK2 domain1 ACT labeling site in human A-375 cells at 5 uM by KiNativ Profiling analysis relative to control. The assay is classed as cell-based. The essentials:
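Live A375 melanoma cells treated with compound at 5 or 0.5 μM, then lysed. Lysate kinases were labeled with a lysine-reactive ATP or ADP-biotin probe. Inhibition was read as protection of labeling sites from the probe.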

The target of assay [4] is T1, Inhibitor of nuclear factor kappa-B kinase subunit alpha (Homo sapiens) (UniProt O15111).
T1 sequence (whole entry): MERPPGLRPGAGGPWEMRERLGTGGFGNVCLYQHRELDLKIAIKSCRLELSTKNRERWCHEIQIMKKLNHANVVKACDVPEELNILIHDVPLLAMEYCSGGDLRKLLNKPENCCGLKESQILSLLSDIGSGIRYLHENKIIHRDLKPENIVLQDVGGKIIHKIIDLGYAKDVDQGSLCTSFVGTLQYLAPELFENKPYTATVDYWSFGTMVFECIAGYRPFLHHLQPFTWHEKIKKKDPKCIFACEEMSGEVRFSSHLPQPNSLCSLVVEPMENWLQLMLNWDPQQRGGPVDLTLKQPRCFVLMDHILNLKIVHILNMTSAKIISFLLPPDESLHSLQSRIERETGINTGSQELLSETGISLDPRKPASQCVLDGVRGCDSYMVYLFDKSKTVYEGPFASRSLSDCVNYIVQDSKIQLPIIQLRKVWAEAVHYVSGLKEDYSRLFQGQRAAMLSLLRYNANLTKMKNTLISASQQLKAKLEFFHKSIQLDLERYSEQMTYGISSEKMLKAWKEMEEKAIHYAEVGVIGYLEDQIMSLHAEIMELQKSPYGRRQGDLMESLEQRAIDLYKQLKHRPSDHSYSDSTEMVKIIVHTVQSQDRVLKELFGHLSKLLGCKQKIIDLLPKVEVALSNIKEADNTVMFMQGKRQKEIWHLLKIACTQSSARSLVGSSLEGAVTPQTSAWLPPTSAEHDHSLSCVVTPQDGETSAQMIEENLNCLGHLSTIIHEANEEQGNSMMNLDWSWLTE
The experiment in a line: Inhibition of IKKa Lys2 labeling site in human A-375 cells at 5 uM by KiNativ Profiling analysis relative to control. In kind it is cell-based.

Assay [5] deals with Phosphatidylinositol 4,5-bisphosphate 3-kinase catalytic subunit gamma isoform (Homo sapiens) (UniProt P48736). As to the kind of experiment: Inhibition of PIK3CG (unknown origin) at 10 uM by Ambit Kinomescan binding assay.
The target in assay [6] is Tyrosine-protein kinase HCK (Homo sapiens) (UniProt P08631). The experiment in a line: Inhibition of HCK (unknown origin) at 10 uM by Ambit Kinomescan binding assay relative to control; values are per cent of control.
For assay [7], the target named is Tyrosine-protein kinase Yes (Homo sapiens) (UniProt P07947). The experiment in a line: Inhibition of YES ACT labeling site in human Huh-7 cells at 1 uM by KiNativ Profiling analysis relative to control. The assay is classed as cell-based.
Assay [8] has as its target Non-receptor tyrosine-protein kinase TYK2 (Homo sapiens) (UniProt P29597). The experiment in a line: Inhibition of TYK2 JH2 pseudokinase domain (unknown origin) at 10 uM by Ambit Kinomescan binding assay.
Assay [9] has as its target Microtubule-associated serine/threonine-protein kinase 2 (Homo sapiens) (UniProt Q6P0Q8). The experiment in a line: Inhibition of MAST2 Lys2 labeling site in human A-375 cells at 5 uM by KiNativ Profiling analysis relative to control. The assay is classed as cell-based.
Assay [10] addresses Microtubule-associated serine/threonine-protein kinase 3 (Homo sapiens) (UniProt O60307). The experiment in a line: Inhibition of MAST3 Lys2 labeling site in human Huh-7 cells at 1 uM by KiNativ Profiling analysis relative to control. In kind it is cell-based.
Assay [11] addresses T2, Serine/threonine-protein kinase D2 (Homo sapiens) (UniProt Q9BZL6).
T2 sequence (whole entry): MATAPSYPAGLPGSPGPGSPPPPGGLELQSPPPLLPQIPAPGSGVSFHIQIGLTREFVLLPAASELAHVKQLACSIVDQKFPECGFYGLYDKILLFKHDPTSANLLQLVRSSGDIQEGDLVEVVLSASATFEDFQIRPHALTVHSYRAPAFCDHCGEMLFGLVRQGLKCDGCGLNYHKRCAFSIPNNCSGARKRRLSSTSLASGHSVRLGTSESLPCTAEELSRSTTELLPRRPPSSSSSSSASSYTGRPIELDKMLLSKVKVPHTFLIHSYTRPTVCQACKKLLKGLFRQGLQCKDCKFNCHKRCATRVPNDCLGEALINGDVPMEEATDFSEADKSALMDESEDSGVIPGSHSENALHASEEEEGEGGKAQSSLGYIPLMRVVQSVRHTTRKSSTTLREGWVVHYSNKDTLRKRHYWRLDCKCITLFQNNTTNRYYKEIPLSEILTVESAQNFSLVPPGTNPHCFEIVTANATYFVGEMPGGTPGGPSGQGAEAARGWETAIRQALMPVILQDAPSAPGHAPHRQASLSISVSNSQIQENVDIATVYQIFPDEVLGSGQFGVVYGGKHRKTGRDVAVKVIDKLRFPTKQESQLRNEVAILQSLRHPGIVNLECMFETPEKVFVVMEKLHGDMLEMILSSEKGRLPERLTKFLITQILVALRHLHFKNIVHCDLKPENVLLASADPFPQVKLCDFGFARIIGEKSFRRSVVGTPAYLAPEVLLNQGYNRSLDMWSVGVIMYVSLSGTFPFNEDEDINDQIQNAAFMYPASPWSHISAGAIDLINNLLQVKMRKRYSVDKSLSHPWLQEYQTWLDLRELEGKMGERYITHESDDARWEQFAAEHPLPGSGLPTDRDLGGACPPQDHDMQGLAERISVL
The experiment in a line: Inhibition of PKD2 Lys2 labeling site in human Huh-7 cell lysate at 1 uM by KiNativ Profiling analysis relative to control. The assay is classed as subcellular.

Each structure is given as a SMILES string. Calls of active or inactive are those of the source. The calls are words filed in the database; no cut-off is given here.

Sequence of Microtubule-associated serine/threonine-protein kinase 2 (Homo sapiens) (Q6P0Q8 whole entry): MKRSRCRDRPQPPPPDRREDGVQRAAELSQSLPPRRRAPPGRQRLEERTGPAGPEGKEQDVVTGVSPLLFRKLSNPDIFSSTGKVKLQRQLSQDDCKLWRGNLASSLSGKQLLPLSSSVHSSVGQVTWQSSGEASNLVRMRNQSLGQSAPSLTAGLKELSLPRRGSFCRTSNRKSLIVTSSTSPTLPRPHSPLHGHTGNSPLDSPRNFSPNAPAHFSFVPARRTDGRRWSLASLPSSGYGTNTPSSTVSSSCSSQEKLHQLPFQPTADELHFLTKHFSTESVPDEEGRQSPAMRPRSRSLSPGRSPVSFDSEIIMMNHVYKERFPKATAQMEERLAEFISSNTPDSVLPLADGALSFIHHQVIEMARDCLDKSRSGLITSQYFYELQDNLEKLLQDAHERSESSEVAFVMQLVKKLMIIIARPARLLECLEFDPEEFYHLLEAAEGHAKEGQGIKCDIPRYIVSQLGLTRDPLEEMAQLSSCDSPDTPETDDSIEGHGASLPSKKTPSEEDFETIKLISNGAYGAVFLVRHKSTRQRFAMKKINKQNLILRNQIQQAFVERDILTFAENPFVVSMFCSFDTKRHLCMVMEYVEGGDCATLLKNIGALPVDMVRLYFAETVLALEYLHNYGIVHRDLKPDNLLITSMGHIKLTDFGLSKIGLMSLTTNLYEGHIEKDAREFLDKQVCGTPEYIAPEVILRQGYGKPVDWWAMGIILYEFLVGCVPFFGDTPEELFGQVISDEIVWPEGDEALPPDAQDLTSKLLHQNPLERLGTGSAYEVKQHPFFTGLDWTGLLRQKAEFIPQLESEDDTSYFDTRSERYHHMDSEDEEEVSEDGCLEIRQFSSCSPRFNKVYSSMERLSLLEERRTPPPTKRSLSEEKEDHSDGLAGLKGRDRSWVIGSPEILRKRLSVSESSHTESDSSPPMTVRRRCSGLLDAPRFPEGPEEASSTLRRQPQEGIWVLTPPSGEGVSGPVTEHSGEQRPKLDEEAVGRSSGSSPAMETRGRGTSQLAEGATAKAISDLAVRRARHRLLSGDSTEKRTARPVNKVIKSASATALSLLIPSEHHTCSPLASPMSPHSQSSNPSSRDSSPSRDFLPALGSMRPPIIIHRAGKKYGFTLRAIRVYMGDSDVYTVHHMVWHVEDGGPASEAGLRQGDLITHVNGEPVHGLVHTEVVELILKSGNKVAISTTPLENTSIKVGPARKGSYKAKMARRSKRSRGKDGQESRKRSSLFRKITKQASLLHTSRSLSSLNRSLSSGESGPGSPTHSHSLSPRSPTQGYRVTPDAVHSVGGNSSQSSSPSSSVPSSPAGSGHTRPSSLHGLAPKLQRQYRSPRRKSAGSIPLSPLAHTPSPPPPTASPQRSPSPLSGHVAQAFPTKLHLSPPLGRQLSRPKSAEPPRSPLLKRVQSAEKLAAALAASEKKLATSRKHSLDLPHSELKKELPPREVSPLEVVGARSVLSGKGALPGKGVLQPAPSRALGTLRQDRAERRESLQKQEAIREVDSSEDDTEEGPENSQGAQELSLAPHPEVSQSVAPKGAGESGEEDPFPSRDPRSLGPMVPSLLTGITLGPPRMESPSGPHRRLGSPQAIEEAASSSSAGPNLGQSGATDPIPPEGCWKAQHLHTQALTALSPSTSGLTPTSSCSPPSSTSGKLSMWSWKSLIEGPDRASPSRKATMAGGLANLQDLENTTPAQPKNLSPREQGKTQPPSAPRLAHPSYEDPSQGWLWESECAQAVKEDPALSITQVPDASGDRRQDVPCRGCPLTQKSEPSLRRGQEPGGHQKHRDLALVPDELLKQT
Sequence of Serine/threonine-protein kinase Nek4 (Homo sapiens) (P51957 whole entry, looked up, the tested form may be a part): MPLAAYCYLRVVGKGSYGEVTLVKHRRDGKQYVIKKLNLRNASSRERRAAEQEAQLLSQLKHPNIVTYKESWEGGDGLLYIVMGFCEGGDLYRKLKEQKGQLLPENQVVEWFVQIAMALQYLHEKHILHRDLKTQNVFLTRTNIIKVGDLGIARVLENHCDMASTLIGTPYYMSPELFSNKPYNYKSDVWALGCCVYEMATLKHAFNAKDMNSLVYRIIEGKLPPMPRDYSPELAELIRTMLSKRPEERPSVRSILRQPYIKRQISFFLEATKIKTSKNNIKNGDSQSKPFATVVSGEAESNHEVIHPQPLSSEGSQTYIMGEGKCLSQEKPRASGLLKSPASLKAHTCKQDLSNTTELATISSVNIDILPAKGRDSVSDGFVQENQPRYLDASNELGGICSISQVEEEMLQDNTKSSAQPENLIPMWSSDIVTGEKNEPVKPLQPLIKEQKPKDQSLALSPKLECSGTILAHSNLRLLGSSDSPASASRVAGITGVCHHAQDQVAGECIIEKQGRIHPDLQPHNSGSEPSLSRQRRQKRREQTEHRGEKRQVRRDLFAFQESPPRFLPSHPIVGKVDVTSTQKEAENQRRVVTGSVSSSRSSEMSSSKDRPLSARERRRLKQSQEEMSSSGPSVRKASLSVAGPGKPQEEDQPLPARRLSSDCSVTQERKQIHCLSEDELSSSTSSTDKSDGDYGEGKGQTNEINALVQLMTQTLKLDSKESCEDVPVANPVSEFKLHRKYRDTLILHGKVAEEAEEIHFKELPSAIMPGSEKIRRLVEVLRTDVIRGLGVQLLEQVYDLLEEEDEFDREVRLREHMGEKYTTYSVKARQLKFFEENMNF
Sequence of Serine/threonine-protein kinase 16 (Homo sapiens) (O75716 whole entry): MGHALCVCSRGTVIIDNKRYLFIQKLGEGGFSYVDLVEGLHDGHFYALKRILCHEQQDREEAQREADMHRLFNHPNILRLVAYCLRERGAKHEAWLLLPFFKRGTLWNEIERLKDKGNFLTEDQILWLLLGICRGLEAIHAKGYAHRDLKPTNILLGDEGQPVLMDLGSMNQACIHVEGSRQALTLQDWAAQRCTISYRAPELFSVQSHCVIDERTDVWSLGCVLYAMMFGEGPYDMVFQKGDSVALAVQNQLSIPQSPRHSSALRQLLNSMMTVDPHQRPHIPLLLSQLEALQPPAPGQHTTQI
Sequence of Tyrosine-protein kinase Yes (Homo sapiens) (P07947 2-543 limits assumed): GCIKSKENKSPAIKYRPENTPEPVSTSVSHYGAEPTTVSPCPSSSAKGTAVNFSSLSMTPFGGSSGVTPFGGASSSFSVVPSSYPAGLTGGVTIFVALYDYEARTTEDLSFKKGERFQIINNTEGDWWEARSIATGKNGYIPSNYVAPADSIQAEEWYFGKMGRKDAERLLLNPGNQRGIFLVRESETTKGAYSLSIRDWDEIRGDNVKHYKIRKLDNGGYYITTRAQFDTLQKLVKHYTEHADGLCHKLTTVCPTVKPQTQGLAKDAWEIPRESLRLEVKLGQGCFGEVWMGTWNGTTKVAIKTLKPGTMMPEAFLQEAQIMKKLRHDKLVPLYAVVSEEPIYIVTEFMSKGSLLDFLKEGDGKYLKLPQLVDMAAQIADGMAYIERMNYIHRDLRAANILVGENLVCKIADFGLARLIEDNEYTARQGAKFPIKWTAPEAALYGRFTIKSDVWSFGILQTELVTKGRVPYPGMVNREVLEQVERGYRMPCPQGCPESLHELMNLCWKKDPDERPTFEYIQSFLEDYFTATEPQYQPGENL
Sequence of Ribosomal protein S6 kinase alpha-3 (Homo sapiens) (P51812 whole entry, the tested form may be a part): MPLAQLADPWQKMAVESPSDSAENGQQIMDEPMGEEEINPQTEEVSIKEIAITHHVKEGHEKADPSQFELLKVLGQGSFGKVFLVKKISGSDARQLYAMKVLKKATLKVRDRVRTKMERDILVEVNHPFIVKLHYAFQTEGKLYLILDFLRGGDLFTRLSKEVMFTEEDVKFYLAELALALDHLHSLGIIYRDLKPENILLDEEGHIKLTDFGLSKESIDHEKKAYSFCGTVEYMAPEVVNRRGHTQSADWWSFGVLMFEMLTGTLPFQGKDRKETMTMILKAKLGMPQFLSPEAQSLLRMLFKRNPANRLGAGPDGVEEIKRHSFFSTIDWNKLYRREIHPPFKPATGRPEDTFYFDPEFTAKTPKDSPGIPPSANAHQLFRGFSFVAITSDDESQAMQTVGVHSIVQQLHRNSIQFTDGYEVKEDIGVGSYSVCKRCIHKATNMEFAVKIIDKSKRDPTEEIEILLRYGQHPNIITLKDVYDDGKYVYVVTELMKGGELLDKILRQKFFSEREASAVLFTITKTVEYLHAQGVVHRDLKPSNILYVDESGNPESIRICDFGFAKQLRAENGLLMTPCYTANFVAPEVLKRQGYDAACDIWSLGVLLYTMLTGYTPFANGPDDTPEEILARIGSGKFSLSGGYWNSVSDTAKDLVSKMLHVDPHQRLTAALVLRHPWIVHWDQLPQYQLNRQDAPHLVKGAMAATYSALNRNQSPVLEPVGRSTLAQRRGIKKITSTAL
Sequence of Tyrosine-protein kinase HCK (Homo sapiens) (P08631 2-526 limits assumed): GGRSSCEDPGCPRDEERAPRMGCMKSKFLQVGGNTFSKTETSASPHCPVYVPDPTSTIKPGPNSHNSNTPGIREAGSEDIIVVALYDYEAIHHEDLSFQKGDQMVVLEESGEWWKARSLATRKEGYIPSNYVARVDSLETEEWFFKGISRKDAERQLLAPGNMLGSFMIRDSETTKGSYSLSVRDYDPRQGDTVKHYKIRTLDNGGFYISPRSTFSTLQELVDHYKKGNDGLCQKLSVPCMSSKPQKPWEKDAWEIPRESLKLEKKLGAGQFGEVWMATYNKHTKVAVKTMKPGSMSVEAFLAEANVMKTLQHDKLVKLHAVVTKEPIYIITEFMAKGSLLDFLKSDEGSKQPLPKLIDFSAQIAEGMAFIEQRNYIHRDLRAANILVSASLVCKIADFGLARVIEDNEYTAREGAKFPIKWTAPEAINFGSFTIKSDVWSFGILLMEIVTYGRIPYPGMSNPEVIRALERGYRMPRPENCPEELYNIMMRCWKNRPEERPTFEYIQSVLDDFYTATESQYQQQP

Usually inhibition stands for the relative decrease from the control value, in per cent. Regarding `CCN1CCN(Cc2ccc(NC(=O)c3ccc(C)c(/C=C/c4cnc5[nH]ccc5c4OC)c3)cc2C(F)(F)F)CC1`, the results for the inhibition in assay [1], in assay [2] and in [3] were 41%, 50.4% and 17.8%, respectively.

For `CCN1CCN(Cc2ccc(NC(=O)c3ccc(C)c(Oc4ccnc5[nH]ccc45)c3)cc2C(F)(F)F)CC1`, the inhibition in [4] was 72.4%; in [7], -0.3%; in assay [9], -6.1%. In addition, the inhibition entry in [5] and in [8] was “inactive” each time. For the same compound, the percent of control in assay [6] worked out at 0.4%.

Regarding `CNc1cc(Oc2cc(C(=O)Nc3cc(N4CCN(C)CC4)cc(C(F)(F)F)c3)ccc2C)ncn1`, the inhibition in assay [10] is 14.9%; in assay [11], -3.5%.
